Data reported in ChEMBL document CHEMBL5247578, “Effective synthesis of benzimidazoles-imidazo[1,2-a]pyrazine conjugates: A comparative study of mono-and bis-benzimidazoles for antitumor activity” (Eur J Med Chem, 2019).

How the values were obtained:
Calf thymus DNA [1] = assay: Binding affinity to calf thymus DNA assessed as DNA intercalation by measuring Stem-Volmer quenching constant at temperature of 318 K by fluorescence spectroscopic method; format: nucleic-acid assay; details: Bos taurus
SW-620 = assay: Antiproliferative activity against human SW620 cells assessed as cell growth at 0.0001 M incubated for 48 hrs by SRB assay relative to control; format: functional; details: read-out: Activity
NCI-H226 = assay: Growth inhibition against human NCI-H226 cells assessed as total growth inhibitory concentration incubated for 48 hrs by sulforhodamine B assay; format: functional
EKVX = assay: Growth inhibition against human EKVX cells assessed as total growth inhibitory concentration incubated for 48 hrs by sulforhodamine B assay; format: functional
COLO 205 = assay: Antiproliferative activity against human COLO 205 cells assessed as cell growth inhibition by measuring lethal concentration incubated for 48 hrs by sulforhodamine B assay; format: functional; details: read-out: LC50 (the source's name)
CCRF-CEM = assay: Growth inhibition against human CCRF-CEM cells incubated for 48 hrs by sulforhodamine B assay; format: functional
K562 [2] = assay: Growth inhibition against human K562 cells incubated for 48 hrs by sulforhodamine B assay; format: functional
Calf thymus DNA [3] = assay: Displacement of ethidium bromide from calf thymus DNA assessed as Stern-Volmer quenching constant upto 85 uM by fluorescence based spectroscopic analysis; format: nucleic-acid assay; details: Bos taurus
UO-31 = assay: Antiproliferative activity against human UO-31 cells assessed as cell growth at 0.0001 M incubated for 48 hrs by SRB assay relative to control; format: functional; details: read-out: Activity
Calf thymus DNA [4] = assay: Binding affinity to calf thymus DNA assessed as change in entropy at temperature of 298 K by Van't Hoff plot analysis; format: nucleic-acid assay; details: Bos taurus
HT-29 [5] = assay: Antiproliferative activity against human HT-29 cells assessed as cell growth at 0.000001 M incubated for 48 hrs by SRB assay relative to control; format: functional; details: read-out: Activity
Procedure, shortened: (§1)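 NCI-60 five-dose screen (10^-4 to 10^-8 M). Cells grown in RPMI 1640 with 5% FBS and 2 mM L-glutamine, plated at 5,000-40,000 cells/well and preincubated 24 h. Drug given from DMSO stock, then 48 h at 37 °C, 5% CO2. For adherent lines, cells fixed with cold TCA, SRB-stained and read at 515 nm. Percent growth taken against time-zero and untreated control.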

SF-268 = assay: Antiproliferative activity against human SF-268 cells assessed as cell growth inhibition by measuring lethal concentration incubated for 48 hrs by sulforhodamine B assay; format: functional; details: read-out: LC50 (the source's name)
HCC 2998 [6] = assay: Antiproliferative activity against human HCC 2998 cells assessed as cell growth at 0.000001 M incubated for 48 hrs by SRB assay relative to control; format: functional; details: read-out: Activity; procedure, shortened: as §1
M14 = assay: Growth inhibition against human M14 cells assessed as total growth inhibitory concentration incubated for 48 hrs by sulforhodamine B assay; format: functional
CAKI-1 [7] = assay: Antiproliferative activity against human CAKI-1 cells assessed as cell growth inhibition by measuring lethal concentration incubated for 48 hrs by sulforhodamine B assay; format: functional; details: read-out: LC50 (the source's name)
Calf thymus DNA [8] = assay: Binding affinity to calf thymus DNA assessed as binding constant at temperature of 308 K by Stern-Volmer quenching plot based fluorescence spectroscopic method; format: nucleic-acid assay; details: Bos taurus
Malme-3M = assay: Growth inhibition against human Malme-3M cells assessed as total growth inhibitory concentration incubated for 48 hrs by sulforhodamine B assay; format: functional
TK-10 = assay: Antiproliferative activity against human TK-10 cells assessed as cell growth at 0.00000001 M incubated for 48 hrs by SRB assay relative to control; format: functional; details: dose 10 nM, read-out: Activity
HL-60 = assay: Antiproliferative activity against human HL-60 cells assessed as cell growth at 0.00001 M incubated for 48 hrs by SRB assay relative to control; format: functional; details: read-out: Activity; procedure, shortened: as §1
SK-MEL-5 = assay: Antiproliferative activity against human SK-MEL-5 cells assessed as cell growth at 0.000001 M incubated for 48 hrs by SRB assay relative to control; format: functional; details: read-out: Activity
K562 [9] = assay: Antiproliferative activity against human K562 cells assessed as cell growth at 0.0000001 M incubated for 48 hrs by SRB assay relative to control; format: functional; details: dose 100 nM, read-out: Activity
HCC 2998 [10] = assay: Antiproliferative activity against human HCC 2998 cells assessed as cell growth inhibition by measuring lethal concentration incubated for 48 hrs by sulforhodamine B assay; format: functional; details: read-out: LC50 (the source's name)
SN12C = assay: Antiproliferative activity against human SN12C cells assessed as cell growth at 0.00000001 M incubated for 48 hrs by SRB assay relative to control; format: functional; details: dose 10 nM, read-out: Activity
SNB-75 = assay: Antiproliferative activity against human SNB-75 cells assessed as cell growth at 0.00001 M incubated for 48 hrs by SRB assay relative to control; format: functional; details: read-out: Activity
NCI-H522 = assay: Growth inhibition against human NCI-H522 cells incubated for 48 hrs by sulforhodamine B assay; format: functional
CAKI-1 [11] = assay: Antiproliferative activity against human CAKI-1 cells assessed as cell growth at 0.0000001 M incubated for 48 hrs by SRB assay relative to control; format: functional; details: dose 100 nM, read-out: Activity
Procedure, shortened: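 NCI-60 five-dose screen over 10^-4–10^-8 M (10-fold dilutions). Cells grown in RPMI 1640 with 5% FBS and 2 mM L-glutamine, seeded at 5,000–40,000 cells/well and preincubated 24 h. Drug from DMSO stock, 48 h at 37 °C, 5% CO2. Adherent cells TCA-fixed and stained with 0.4% SRB; A515 read. Percent growth = (Ti−Tz)/(C−Tz)×100, or (Ti−Tz)/Tz×100 when Ti<Tz.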

SF-295 = assay: Antiproliferative activity against human SF-295 cells assessed as cell growth at 0.00000001 M incubated for 48 hrs by SRB assay relative to control; format: functional; details: dose 10 nM, read-out: Activity
OVCAR-5 [12] = assay: Growth inhibition against human OVCAR-5 cells assessed as total growth inhibitory concentration incubated for 48 hrs by sulforhodamine B assay; format: functional
HT-29 [13] = assay: Antiproliferative activity against human HT-29 cells assessed as cell growth inhibition by measuring lethal concentration incubated for 48 hrs by sulforhodamine B assay; format: functional; details: read-out: LC50 (the source's name)
HCT-15 = assay: Growth inhibition against human HCT-15 cells assessed as total growth inhibitory concentration incubated for 48 hrs by sulforhodamine B assay; format: functional
HCC 2998 [14] = assay: Antiproliferative activity against human HCC 2998 cells assessed as cell growth at 0.00000001 M incubated for 48 hrs by SRB assay relative to control; format: functional; details: dose 10 nM, read-out: Activity; procedure, shortened: as §1
MDA-MB-231 = assay: Antiproliferative activity against human MDA-MB-231 cells assessed as cell growth inhibition by measuring lethal concentration incubated for 48 hrs by sulforhodamine B assay; format: functional; details: read-out: LC50 (the source's name)
UACC-62 = assay: Growth inhibition against human UACC-62 cells assessed as total growth inhibitory concentration incubated for 48 hrs by sulforhodamine B assay; format: functional
RXF 393 = assay: Growth inhibition against human RXF 393 cells assessed as total growth inhibitory concentration incubated for 48 hrs by sulforhodamine B assay; format: functional
OVCAR-5 [15] = assay: Growth inhibition against human OVCAR-5 cells incubated for 48 hrs by sulforhodamine B assay; format: functional
OVCAR-4 = assay: Growth inhibition against human OVCAR-4 cells incubated for 48 hrs by sulforhodamine B assay; format: functional
Albumin = Albumin (Bos taurus, UniProt P02769); assay: Binding affinity to bovine serum albumin assessed as fluorescence quenching by fluorescence spectroscopic method relative to control; details: cattle
Albumin, sequence (P02769 whole entry): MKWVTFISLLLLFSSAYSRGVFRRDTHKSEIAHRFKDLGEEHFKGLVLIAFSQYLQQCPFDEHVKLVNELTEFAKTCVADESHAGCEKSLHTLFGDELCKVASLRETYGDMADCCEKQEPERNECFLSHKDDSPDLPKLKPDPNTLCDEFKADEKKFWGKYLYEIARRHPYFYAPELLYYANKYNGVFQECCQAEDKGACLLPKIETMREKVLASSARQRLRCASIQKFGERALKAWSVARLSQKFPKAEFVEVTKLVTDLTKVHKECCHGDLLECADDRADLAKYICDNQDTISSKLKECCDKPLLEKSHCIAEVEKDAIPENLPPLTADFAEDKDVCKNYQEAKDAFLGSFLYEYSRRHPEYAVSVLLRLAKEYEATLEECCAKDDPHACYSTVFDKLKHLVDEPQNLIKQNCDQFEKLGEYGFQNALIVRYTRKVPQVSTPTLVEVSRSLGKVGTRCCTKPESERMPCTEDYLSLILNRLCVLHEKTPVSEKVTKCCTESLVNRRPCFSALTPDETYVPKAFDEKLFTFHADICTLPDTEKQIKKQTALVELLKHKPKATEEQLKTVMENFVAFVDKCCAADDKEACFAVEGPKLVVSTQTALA

Row | SMILES | growth at 100 µM (SW-620) | GI50 (CCRF-CEM) | KSV (Calf thymus DNA [3]) | growth at 1 µM (HT-29 [5]) | CC50 (SF-268) | growth at 1 µM (HCC 2998 [6]) | CC50 (CAKI-1 [7]) | growth at 0.01 µM (TK-10) | growth at 10 µM (HL-60) | growth at 1 µM (SK-MEL-5) | CC50 (HCC 2998 [10]) | growth at 0.01 µM (SN12C) | growth at 10 µM (SNB-75) | GI50 (NCI-H522) | growth at 0.1 µM (CAKI-1 [11]) | growth at 0.01 µM (SF-295) | CC50 (HT-29 [13]) | growth at 0.01 µM (HCC 2998 [14]) | further results
1 | COc1ccc(-c2cn3ccnc3c(-c3ccc4ncn(C5CCCCC5)c4c3)n2)cc1 | 19% | 1.64 µM | 0.82 10^4/M | 20% | > 100 µM | 86% | > 100 µM | 88% | -22% | 41% | > 100 µM | 97% | 3% | 0.424 µM | 90% | 87% | > 100 µM | 97% | KSV (Calf thymus DNA [1]): 0.73 10^4/M; TGI (NCI-H226): > 100 µM; TGI (EKVX): > 100 µM; CC50 (COLO 205): > 100 µM; GI50 (K562 [2]): 0.422 µM; growth at 100 µM (UO-31): 26%; deltaS (Calf thymus DNA [4]): -206 cal/mol/K; TGI (M14): > 100 µM; Kb (Calf thymus DNA [8]): 4.57 10^4/M; TGI (Malme-3M): > 100 µM; growth at 0.1 µM (K562 [9]): 92%; TGI (OVCAR-5 [12]): > 100 µM; TGI (HCT-15): > 100 µM; CC50 (MDA-MB-231): > 100 µM; TGI (UACC-62): > 100 µM
2 | c1ccc(Cn2cnc3ccc(-c4nc(-c5ccc6c(c5)ncn6C5CCCCC5)cn5ccnc45)cc32)cc1 | 7% | 2.18 µM | 0.74 10^4/M | 88% | > 100 µM | 105% | > 100 µM | 84% | -24% | 80% | 6.12 µM | 102% | -70% | 2.03 µM | 88% | 91% | > 100 µM | 94% | TGI (RXF 393): 2.75 µM; GI50 (OVCAR-5 [15]): 2.64 µM; GI50 (OVCAR-4): 3.06 µM; Activity (Albumin): 75%
